Reference: ChEMBL document CHEMBL1177718, “Phosphoramidate ProTides of 2'-C-methylguanosine as highly potent inhibitors of hepatitis C virus. Study of their in vitro and in vivo properties” (J Med Chem, 2010)

Columns and labels:
Homo sapiens [1] = organism: Homo sapiens; experiment: Metabolic stability in human plasma assessed as compound remaining at 1 ug/ml after 30 mins
[2] = Metabolic stability in human liver S9 fraction assessed as compound remaining at 10 uM after 30 mins by HPLC analysis in absence of NADP; format: ADME, subcellular; settings: read-out: Stability
[3] = Metabolic stability in cynomolgus monkey liver S9 fraction assessed as compound remaining at 10 uM after 30 mins by HPLC analysis in absence of NADP; format: ADME, subcellular, Macaca fascicularis; settings: read-out: Stability
[4] = Metabolic stability in rat liver S9 fraction assessed as compound remaining at 10 uM after 30 mins by HPLC analysis in absence of NADP; format: ADME, subcellular; settings: read-out: Stability
[5] = Metabolic stability in cynomolgus monkey liver S9 fraction assessed as compound remaining at 10 uM after 30 mins by HPLC analysis in presence of NADP; format: ADME, subcellular, Macaca fascicularis; settings: read-out: Stability
[6] = Metabolic stability in dog plasma assessed as compound remaining at 1 ug/ml after 30 mins; format: ADME, cell-free, Canis lupus familiaris; settings: read-out: Stability
Method in brief: (§1)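 Duplicate incubations; compound at final 1 μg/mL in plasma preincubated and kept at […]; samples taken at 30 or 240 min, quenched with ice-cold acetonitrile, centrifuged, supernatant diluted with water; parent quantified by LC-MS/MS (Polar-RP column, formic acid water/acetonitrile gradient, positive ion mode); % remaining reported.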

[7] = Metabolic stability in rat plasma assessed as compound remaining at 1 ug/ml after 30 mins; format: ADME, cell-free; settings: read-out: Stability
Method in brief: as §1

[8] = Metabolic stability in cynomolgus monkey intestine S9 fraction assessed as compound remaining at 10 uM after 30 mins by HPLC analysis in presence of NADP; format: ADME, tissue-based, Macaca fascicularis; settings: read-out: Stability
[9] = Metabolic stability in human intestine S9 fraction assessed as compound remaining at 10 uM after 30 mins by HPLC analysis in absence of NADP; format: ADME, tissue-based; settings: read-out: Stability
Hepatitis C virus = experiment: Antiviral activity against HCV1b infected in human HuH7 cells assessed as inhibition of viral replication after 48 hrs by luciferase reporter gene assay; format: functional, organism-based, Hepacivirus hominis; settings: genotype 1b, Huh-7, 48 h
Method in brief: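 Huh7 cells carrying genotype 1b bicistronic subgenomic replicon, seeded 2 × 10⁴/well without G-418; compounds added 18-24 h later, 48 h exposure; 3× or 4× serial dilutions over 0.0001-10 μM in triplicate/quadruplicate; Renilla luciferase read-out versus untreated cells; EC₅₀ by four-parameter sigmoidal nonlinear regression; at least three independent assays.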

[10] = Cytotoxicity against human HuH7 cells after 72 hrs by celltiter-glo assay; format: cell-based, Huh-7
Method in brief: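 Replicon 1b Huh7 cells seeded 2 × 10⁴/well; after 24 h, 11 serial 2× dilutions from 100 μM (three repeats each) with no-compound control; 72 h at 37 °C, CO₂, log-phase growth; viability by CellTiter-Glo luminescence; CC₅₀ = concentration giving 50% signal.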

[11] = Metabolic stability in mouse plasma assessed as compound remaining at 1 ug/ml after 30 mins; format: ADME, cell-free; settings: read-out: Stability
[12] = Metabolic stability in rat intestine S9 fraction assessed as compound remaining at 10 uM after 30 mins by HPLC analysis in presence of NADP; format: ADME, tissue-based; settings: read-out: Stability
[13] = Metabolic stability in cynomolgus monkey intestine S9 fraction assessed as compound remaining at 10 uM after 30 mins by HPLC analysis in absence of NADP; format: ADME, tissue-based, Macaca fascicularis; settings: read-out: Stability
[14] = Metabolic stability in human liver S9 fraction assessed as compound remaining at 10 uM after 30 mins by HPLC analysis in presence of NADP; format: ADME, subcellular; settings: read-out: Stability
[15] = Metabolic stability in rat intestine S9 fraction assessed as compound remaining at 10 uM after 30 mins by HPLC analysis in absence of NADP; format: ADME, tissue-based; settings: read-out: Stability
[16] = Metabolic stability in rat liver S9 fraction assessed as compound remaining at 10 uM after 30 mins by HPLC analysis in presence of NADP; format: ADME, subcellular; settings: read-out: Stability
[17] = Metabolic stability in human intestine S9 fraction assessed as compound remaining at 10 uM after 30 mins by HPLC analysis in presence of NADP; format: ADME, tissue-based; settings: read-out: Stability
[18] = Metabolic stability in cynomolgus monkey plasma assessed as compound remaining at 1 ug/ml after 30 mins; format: ADME, cell-free, Macaca fascicularis; settings: read-out: Stability
Method in brief: as §1

[19] = Metabolic stability in mouse plasma assessed as compound remaining at 1 ug/ml after 4 hrs; format: ADME, cell-free; settings: read-out: Stability
[20] = Cytotoxicity against human HEK293 cells after 72 hrs by celltiter-glo assay; format: cell-based
Method in brief: (§2)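 Cells kept in log phase of growth throughout the cytotoxicity experiments.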

[21] = Cytotoxicity against human HepG2 cells after 72 hrs by celltiter-glo assay; format: cell-based
Method in brief: as §2

Homo sapiens [22] = organism: Homo sapiens; experiment: Metabolic stability in human plasma assessed as compound remaining at 1 ug/ml after 4 hrs
[23] = Cytotoxicity against human Caco-2 cells after 72 hrs by celltiter-glo assay; format: cell-based
Method in brief: as §2

[24] = Selectivity index, […] for human HEL cells
Liver [25] = experiment: AUC (0 to 6 hrs) in ICR mouse liver at 50 mg/kg, po by LC-MS/MS analysis; format: ADME, organism-based; design: time < 6 hr, dose 50 mg/kg, route oral; settings: in vivo
[26] = Cmax in ICR mouse plasma at 50 mg/kg, po by LC-MS/MS analysis; format: ADME, organism-based; design: dose 50 mg/kg, route oral
[27] = Cytotoxicity against human HEL cells after 72 hrs by celltiter-glo assay; format: cell-based
Method in brief: as §2

Liver [28] = experiment: Dose normalized AUC in ICR mouse liver at 50 mg/kg, po by LC-MS/MS analysis; format: ADME, organism-based; design: dose 50 mg/kg, route oral; settings: in vivo
[29] = Cytotoxicity against human MT4 cells after 72 hrs by celltiter-glo assay; format: cell-based
Method in brief: as §2

[30] = Selectivity index, […] for human HepG2 cells
[31] = Cytotoxicity against human CEM cells after 72 hrs by celltiter-glo assay; format: cell-based, CCRF-CEM
Method in brief: as §2

[32] = Selectivity index, […] for human HuH7 cells; design: species or system Huh-7
Plasma = experiment: Dose normalized AUC in ICR mouse plasma at 50 mg/kg, po by LC-MS/MS analysis; format: ADME, organism-based; design: dose 50 mg/kg, route oral; settings: in vivo
[33] = Metabolic stability in rat plasma assessed as compound remaining at 1 ug/ml after 4 hrs; format: ADME, cell-free; settings: read-out: Stability
Method in brief: as §1

[34] = Selectivity index, […] for rat IEC-6 cells
[35] = Selectivity index, […] for human CEM cells; design: species or system CCRF-CEM
[36] = Selectivity index, […] for human Caco-2 cells
[37] = Selectivity index, […] for human HEK293 cells
[38] = Selectivity index, […] for human MT4 cells
[39] = Metabolic stability in dog plasma assessed as compound remaining at 1 ug/ml after 4 hrs; format: ADME, cell-free, Canis lupus familiaris; settings: read-out: Stability
Method in brief: as §1

[40] = Cytotoxicity against rat IEC6 cells after 72 hrs by celltiter-glo assay; format: cell-based
Method in brief: as §2

[41] = Metabolic stability in cynomolgus monkey plasma assessed as compound remaining at 1 ug/ml after 4 hrs; format: ADME, cell-free, Macaca fascicularis; settings: read-out: Stability
Method in brief: as §1

Liver [42] = experiment: AUC (0 to 24 hrs) in ICR mouse liver at 50 mg/kg, po by LC-MS/MS analysis; format: ADME, organism-based; design: time < 24 hr, dose 50 mg/kg, route oral; settings: in vivo
[43] = Metabolic stability in dog intestine S9 fraction assessed as compound remaining at 10 uM after 30 mins by HPLC analysis in absence of NADP; format: ADME, tissue-based, Canis lupus familiaris; settings: read-out: Stability
[44] = Metabolic stability in dog liver S9 fraction assessed as compound remaining at 10 uM after 30 mins by HPLC analysis in absence of NADP; format: ADME, subcellular, Canis lupus familiaris; settings: read-out: Stability
[45] = Metabolic stability in dog intestine S9 fraction assessed as compound remaining at 10 uM after 30 mins by HPLC analysis in presence of NADP; format: ADME, tissue-based, Canis lupus familiaris; settings: read-out: Stability
[46] = Metabolic stability in dog liver S9 fraction assessed as compound remaining at 10 uM after 30 mins by HPLC analysis in presence of NADP; format: ADME, subcellular, Canis lupus familiaris; settings: read-out: Stability

C[C@H](NP(=O)(OC[C@H]1O[C@@H](n2cnc3c(=O)[nH]c(N)nc32)[C@](C)(O)[C@@H]1O)Oc1cccc2ccccc12)C(=O)OCc1ccccc1 (some centres not stated)
remaining at 0.5 h, 1 ug/ml (Homo sapiens [1]): 58% | remaining at 0.5 h, 10 µM [2]: 41% | remaining at 0.5 h, 10 µM [3]: 32% | remaining at 0.5 h, 10 µM [4]: 0% | remaining at 0.5 h, 10 µM [5]: 0% | remaining at 0.5 h, 1 ug/ml [6]: 67% | remaining at 0.5 h, 1 ug/ml [7]: 1.3% | remaining at 0.5 h, 10 µM [8]: 0% | remaining at 0.5 h, 10 µM [9]: 49% | EC50 (Hepatitis C virus): 0.062 µM | CC50 at 72 h [10]: > 100 µM | remaining at 0.5 h, 1 ug/ml [11]: 1.1% | remaining at 0.5 h, 10 µM [12]: 30% | remaining at 0.5 h, 10 µM [13]: 30% | remaining at 0.5 h, 10 µM [14]: 27% | remaining at 0.5 h, 10 µM [15]: 46% | remaining at 0.5 h, 10 µM [16]: 0% | remaining at 0.5 h, 10 µM [17]: 0% | remaining at 0.5 h, 1 ug/ml [18]: 54%

C[C@H](NP(=O)(OC[C@H]1O[C@@H](n2cnc3c(=O)[nH]c(N)nc32)[C@](C)(O)[C@@H]1O)Oc1cccc2ccccc12)C(=O)O[C@@H](C)c1ccccc1 (some centres not stated)
remaining at 0.5 h, 1 ug/ml (Homo sapiens [1]): 100% | remaining at 4 h, 1 ug/ml [19]: 0% | CC50 at 72 h [20]: > 100 µM | CC50 at 72 h [21]: > 100 µM | remaining at 4 h, 1 ug/ml (Homo sapiens [22]): 99% | CC50 at 72 h [23]: > 100 µM | Selectivity Index [24]: >=1000 | AUC (Liver [25]): 2596 ng·h/g | Cmax [26]: 1380 ng/mL | CC50 at 72 h [27]: > 100 µM | remaining at 0.5 h, 1 ug/ml [6]: 97% | remaining at 0.5 h, 1 ug/ml [7]: 0.8% | AUC (Liver [28]): 108 ng·h/g | CC50 at 72 h [29]: 87 µM | Selectivity Index [30]: >=1000 | EC50 (Hepatitis C virus): 0.08 µM | CC50 at 72 h [10]: > 100 µM | CC50 at 72 h [31]: 82 µM | Selectivity Index [32]: >=1000 | AUC (Plasma): 85 ng·h/mL | remaining at 4 h, 1 ug/ml [33]: 0% | Selectivity Index [34]: >=1000 | Selectivity Index [35]: >=1000 | remaining at 0.5 h, 1 ug/ml [11]: 3.1% | Selectivity Index [36]: >=1000 | Selectivity Index [37]: >=1000 | Selectivity Index [38]: >=1000 | remaining at 4 h, 1 ug/ml [39]: 92% | CC50 at 72 h [40]: > 100 µM | remaining at 4 h, 1 ug/ml [41]: 100% | AUC (Liver [42]): 5390 ng·h/g | remaining at 0.5 h, 1 ug/ml [18]: 100%

C[C@@]1(O)[C@H](O)[C@@H](COP(=O)(N[C@@H](Cc2ccccc2)C(=O)OCc2ccccc2)Oc2cccc3ccccc23)O[C@H]1n1cnc2c(=O)[nH]c(N)nc21 (some centres not stated)
remaining at 0.5 h, 10 µM [2]: 20% | remaining at 0.5 h, 10 µM [9]: 5% | EC50 (Hepatitis C virus): 1.2 µM | CC50 at 72 h [10]: > 100 µM | remaining at 0.5 h, 10 µM [43]: 0% | remaining at 0.5 h, 1 ug/ml [11]: 1% | remaining at 0.5 h, 10 µM [44]: 15% | remaining at 0.5 h, 10 µM [14]: 0% | remaining at 0.5 h, 10 µM [45]: 0% | remaining at 0.5 h, 10 µM [17]: 0% | remaining at 0.5 h, 10 µM [46]: 4%
